Measured values of several laboratories.
Target: Mitogen-activated protein kinase 9 (MAPK9, Homo sapiens, UniProt P45984)

Structure (SMILES) | assay | conditions | remaining binding [%]
COc1ccnn2ncc(-c3ccnc(N(C)C)n3)c12 | binding | 1 µM | 100
O=C(c1ccc(Nc2nccc(-c3cc4ccccc4s3)n2)cc1)N1CCC(N2CCCC2)CC1 | binding, competition with immobilised ligand | 1 µM | 33
CC1=C(C#N)C(c2ccc3c(c2)c(NC(=O)c2ccccc2C)nn3C)C(C#N)=C(C)N1 | cell-free assay, competition with immobilised ligand | 1 µM | 73
O=C(NCCCN1CCOCC1)c1ccc(Nc2ncc(Cl)c(-c3ccc(Cl)s3)n2)cc1 | binding, competition with immobilised ligand | 1 µM | 11
CCC(=O)N[C@H]1CC[C@@H](C(=O)N(C)c2ccc(-c3nc4ccccc4o3)cc2)C1 | cell-free assay, competition with immobilised ligand | 1 µM | 79
C[C@H]1CCN(c2nccc(-c3cnn4ncccc34)n2)C1 | binding | 1 µM | 60
CN(C(=O)c1ccccc1)c1cc(N(C)c2ccc3c(c2)CCc2ccc(C(=O)NCCN4CCOCC4)cc2C3=O)ccc1F | cell-free assay, competition with immobilised ligand | 1 µM | 100
CC1CCCN1c1nccc(-c2cnn3ncccc23)n1 (stereo not drawn) | binding | 1 µM | 100
Cc1cnc(Nc2ccc(C(=O)N3CCC(N4CCCC4)CC3)cc2)nc1-c1cc2ccccc2s1 | binding, competition with immobilised ligand | 1 µM | 14
COC(=O)Nc1nc2ccc(C(=O)c3ccccc3)cc2[nH]1 | cell-free assay, competition with immobilised ligand | 10 µM | 9.6
CCOCCn1cc(C(=O)Nc2ccc(-n3nc(-c4cccnc4)cc3C(F)(F)F)cn2)ccc1=O | cell-free assay, competition with immobilised ligand | 1 µM | 97
COc1ncc2cc3ccccc3nc2c1C#N | cell-free assay, competition with immobilised ligand | 5 µM | 100
c1cncc(-c2cccc(Nc3nccc(NC4CCCCC4)n3)c2)c1 | binding, competition with immobilised ligand | 10 µM | 74
CNC(=O)[C@@H]1CC[C@@H](n2c(-c3ccc4cnccc4c3)nc3ccc(C(=O)NCc4cccc(C(N)=O)c4)cc32)C1 | binding, competition with immobilised ligand | 1 µM | 67
CN(c1nccc(-c2cnn3ncccc23)n1)C1CC1 | binding | 1 µM | 100
C[C@H](c1ccc(F)cc1)N(Cc1cccc(C(=O)O)c1)C(=O)c1cnc2ccccc2c1 | cell-free assay, competition with immobilised ligand | 1 µM | 81
C[C@@H]1CN(c2ccc3ncc(-c4ccc5[nH]nc(C6CC6)c5c4)n3n2)C[C@H](C)O1 | binding, competition with immobilised ligand | 50 nM | 80
CN(C)c1ncc(F)c(-c2cnn3ncccc23)n1 | binding | 1 µM | 82
O=C(NCC1CCOCC1)c1n[nH]cc1NC(=O)c1c(F)cccc1F | binding, competition with immobilised ligand | 1 µM | 57
COc1ccc2cc(OCC3(C(=O)O)CN(C(=O)c4ccc(F)cc4)C3)ccc2c1 | cell-free assay, competition with immobilised ligand | 1 µM | 100
COc1cnc(Nc2cccc(S(N)(=O)=O)c2)nc1N1CCN(c2ccccc2)C(=O)C1 | binding, competition with immobilised ligand | 1 µM | 69
Nc1ncc2c(n1)-c1c([nH]c3ccc(C#CC4CC4)cc13)CCCC2 | binding, competition with immobilised ligand | 1 µM | 81
N[C@H]1CCN(c2nccc(-c3cnn4ncccc34)n2)C1 | binding | 1 µM | 100
CCC(=N\O)/C(C)=C/c1ccc(F)cc1 | cell-free assay, competition with immobilised ligand | 1 µM | 92
